Cl transport mod: KCC2 (human) Cl- transport modulation; Q9H2X9; KCC2 cells, thallium flux FluoZin-2 fluorescence; B-score of Tl+ flux slope (higher = more flux/activation; lower = inhibition) at 10 µM; 190,000 compounds, 2.2% hits; AID 1456;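 active = thallium flux slope and its plate-corrected score both differing from the plate sample mean at a set confidence after two filtering rounds, in either direction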;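 also: slope of fluorescence scaled to starting intensity during 10 to 20 s after thallium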
Target sequence (Q9H2X9 whole entry, looked up): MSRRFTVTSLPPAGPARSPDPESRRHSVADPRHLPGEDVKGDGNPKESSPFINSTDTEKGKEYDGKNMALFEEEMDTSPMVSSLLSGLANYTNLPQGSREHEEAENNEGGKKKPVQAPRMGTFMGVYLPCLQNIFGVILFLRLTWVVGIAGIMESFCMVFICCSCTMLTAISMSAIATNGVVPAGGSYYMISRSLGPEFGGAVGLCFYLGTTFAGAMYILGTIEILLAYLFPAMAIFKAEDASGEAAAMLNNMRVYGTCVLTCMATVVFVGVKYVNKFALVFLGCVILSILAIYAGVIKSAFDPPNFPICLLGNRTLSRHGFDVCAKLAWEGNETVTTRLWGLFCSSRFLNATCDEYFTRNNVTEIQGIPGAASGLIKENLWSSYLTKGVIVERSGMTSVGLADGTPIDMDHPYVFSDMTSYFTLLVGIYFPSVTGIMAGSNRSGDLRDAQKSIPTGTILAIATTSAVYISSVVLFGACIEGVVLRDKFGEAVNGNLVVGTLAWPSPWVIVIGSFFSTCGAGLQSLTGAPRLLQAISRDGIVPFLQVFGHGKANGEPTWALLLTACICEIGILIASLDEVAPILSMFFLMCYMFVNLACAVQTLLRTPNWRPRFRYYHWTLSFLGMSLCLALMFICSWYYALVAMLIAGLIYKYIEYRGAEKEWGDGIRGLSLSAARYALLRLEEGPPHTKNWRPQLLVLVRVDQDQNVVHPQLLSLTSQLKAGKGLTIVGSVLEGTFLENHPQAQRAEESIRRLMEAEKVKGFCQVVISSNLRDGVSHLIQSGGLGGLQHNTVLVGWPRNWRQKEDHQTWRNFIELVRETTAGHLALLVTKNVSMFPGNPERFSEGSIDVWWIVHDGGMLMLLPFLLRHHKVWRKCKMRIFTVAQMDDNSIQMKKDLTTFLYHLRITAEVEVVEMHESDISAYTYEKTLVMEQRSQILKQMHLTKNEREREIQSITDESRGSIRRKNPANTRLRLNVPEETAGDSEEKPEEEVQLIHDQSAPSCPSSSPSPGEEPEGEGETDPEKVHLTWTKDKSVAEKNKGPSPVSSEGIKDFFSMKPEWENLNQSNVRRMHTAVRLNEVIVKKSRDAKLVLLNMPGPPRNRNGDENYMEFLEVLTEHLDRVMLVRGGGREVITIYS
KCNK3 inh: human KCNK3 channel inhibition, primary screen | 340,000 compounds, 0.84% hits | AID 602410 | CHO-KCNK3 thallium flux, FluxOR fluorescence; active compounds read low | B-score at 10 µM | O14649;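 active = B-score under library mean minus 4 SD, starting fluorescence ratio at most library mean plus 5 SD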;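 also: more negative B-score means stronger inhibition of thallium flux through KCNK3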
KCNQ1 pot: human KCNQ1 channel potentiation or activation; P51787; CHO-K1 KCNQ1, thallium flux FluxOR fluorescence; active compounds read high; B-score at 10 µM; 310,000 compounds, 0.35% hits; AID 2648;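 active = fluorescence ratio B-score, a plate-corrected score, at least three library SD, with initial intensity B-score within 5 SD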
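Test system: CHO-K1 cells stably expressing KCNQ1 / Medium: assay buffer / Also added: depolarizing K+/Tl+ stimulus, K2SO4 and Tl2SO4 each 12.5 mM in 5x stock / Incubation: 90 min dye loading and 20 min compound exposure, both at room temperature / Signal: thallium influx via FluxOR fluorescence, kinetic imaging / Evaluation: B score of baseline-normalized fluorescence ratio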
KCNK9 inh: inhibitors of human KCNK9 two-pore domain potassium channel. Q9NPC2. HEK293 KCNK9, FluxOR thallium flux fluorescence; active compounds read low. B-score at 10 µM. 310,000 compounds, 1.2% hits;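 active = ratio B-score over 3 SD below the library mean, with starting fluorescence within 5 SD of its mean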;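 also: negative B-score means less thallium flux so channel inhibition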
KCNQ1 inh: blocks the human KCNQ1 potassium channel; P51787; CHO-K1 KCNQ1, FluxOR thallium flux fluorescence; active compounds read high; B-score at 10 µM; 310,000 compounds, 1.3% hits; AID 2642;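 active = compounds whose thallium flux B-score, printed positive for inhibition, exceeds three library SD while starting fluorescence stays within three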;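 also: channel opened by potassium depolarization with thallium stimulus after 20 min compound exposure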
hERG rescue: hERG (human) protection from proarrhythmic block | 310,000 compounds, 0.51% hits | activation (rescue from dofetilide block), less the hit threshold, % at 10 µM | CHO-hERG, FluxOR thallium flux, dofetilide IC70 present | Q12809;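 active = activation above the mean of controls blocked by dofetilide plus 5 SD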;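 also: thallium influx through hERG after potassium depolarization seen as dye fluorescence rise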
KCNQ1 block val: reconfirmed blocker of the human KCNQ1 potassium channel. shares compounds with KCNQ1 inh. KCNQ1 cell line, FluxOR thallium flux fluorescence. inhibition, % at 10 µM. 1,600 compounds, 93% hits. AID 588353;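 active = primary screen active, with duplicate mean exceeding buffer control mean plus 3 SD of buffer wells, cut at about 28% in these data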
CHO KCNQ1 ctr: counter-screen for KCNQ1 inhibitors: effect in parental CHO cells | shares compounds with KCNQ1 inh | parental CHO-K1, FluxOR thallium flux fluorescence ratio; active compounds read low; zero means no signal rise above baseline | fluorescence ratio (Tl flux) at 10 µM | 1,600 compounds, 21% hits | AID 588366;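 active = mean of duplicate thallium-flux fluorescence ratios in parental host cells more than 5 SD below the buffer control mean, cut at about 0.38 in these data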;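 also: ratio is peak minus minimum fluorescence divided by baseline fluorescence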
KCNQ1 APC inh: blocks human KCNQ1 current in automated patch clamp | KCNQ1-CHO cells | 490 compounds, 20% hits | calls only at 10 µM | shares compounds with KCNQ1 inh;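 active = KCNQ1 current drop exceeding 3 SD of negative control wells, seen in both duplicate runs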;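 also: steady state current during a 2 s step from -80 to +40 mV; negative values mean current inhibition and positive values mean potentiation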
KCNQ2 inh: KCNQ1 inhibitor that also blocks rat KCNQ2 channel; shares compounds with KCNQ1 inh; KCNQ2 cells, FluxOR thallium flux fluorescence; inhibition, % at 10 µM; 1,600 compounds, 71% hits; AID 651746;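 active = mean percent inhibition of the KCNQ2 thallium signal more than 5 SD above the buffer-only control wells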;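 also: KCNQ2 expressed in CHO cells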
KCNQ1 KCNE1 spec: selectivity of KCNQ1 inhibitors: inhibition of human KCNQ1/KCNE1 channel. shares compounds with KCNQ1 inh. KCNQ1/KCNE1 cells, FluxOR thallium flux fluorescence. inhibition, % at 10 µM. 1,600 compounds, 77% hits;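 active = mean percent inhibition of duplicate wells above the buffer-only control mean plus 3 SD of those controls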
Numbers stand for hits; – = inactive; · = no result shown; + = active, no number. Hits are enriched below; roughly 4.1% of the tested compounds scored in any of these assays.

SMILES | Cl transport mod | KCNK3 inh | KCNQ1 pot | KCNK9 inh | KCNQ1 inh | hERG rescue | KCNQ1 block val | CHO KCNQ1 ctr | KCNQ2 inh | KCNQ1 KCNE1 spec | others
COc1cc2c(cc1OC)-c1cc(Nc3cccc(C)c3)nc(=O)n1CC2 | · | – | – | – | – | – | · | · | · | ·
CC1Cc2ccccc2N1C(=O)CNc1ccccc1N1CCCCC1 (stereo not drawn) | – | – | – | – | 7 | – | 81 | – | 101% | 86%
COc1ccc(-c2csc3ncnc(N4CCN(c5cccc(C)c5C)CC4)c23)cc1 | · | – | – | – | 7 | – | 94 | – | 68% | 148% | KCNQ1 APC inh=–
Cc1nc(-c2ccc(S(=O)(=O)N3CCN(c4cccc(C)c4C)CC3)cc2)co1 | · | – | – | – | 6 | – | 74 | – | 104% | 112%
O=c1c2sc3nc(N4CCOCC4)c4c(c3c2ncn1CCc1ccccc1)CCCC4 | · | – | – | – | 9 | – | 102 | – | 92% | 103% | KCNQ1 APC inh=–
CCCCc1ccc(N/C(N)=N/c2nc(C)cc(C)n2)cc1 | – | – | – | – | 11 | – | 96 | – | 66% | – | KCNQ1 APC inh=+
O=C(c1cc(COc2ccc(F)cc2Cl)on1)N1CCN(C2CCCC2)CC1 | · | – | – | – | – | – | · | · | · | ·
Cc1noc(C)c1NC(=O)N(C)C[C@H]1Oc2ccc(NC(=O)Nc3ccc4c(c3)OCO4)cc2C(=O)N([C@H](C)CO)C[C@@H]1C | · | – | · | · | · | · | · | · | · | ·
COc1ccccc1CNC(=O)[C@H](NC(=O)C1CCN(C(=O)[C@@H](N)CCSC)CC1)C(C)C | · | – | – | – | – | – | · | · | · | ·
CC(=O)Nc1ccc(S(=O)(=O)N2CCC(c3nnc(-c4ccc(C)cc4)o3)CC2)cc1 | · | – | – | – | – | – | · | · | · | ·
CCCc1cc(C(=O)Nc2ccc(C(=O)c3ccc(F)cc3)cc2)n(C)n1 | · | -12 | – | – | 6 | – | + | – | 137% | +
Cn1c(=O)c2[nH]c(-c3ccccc3)c(O)c2n(C)c1=O | – | – | – | – | 7 | – | 45 | – | – | 91%
Cc1ccc(-n2[nH]c(C)c(/C=N/c3ccccn3)c2=O)cc1 | · | – | – | – | – | – | · | · | · | ·
Cc1cc(N2CCCC2=O)cc(C)c1S(=O)(=O)NCCOc1ccc(C(C)(C)C)cc1 | – | – | – | – | 10 | – | 138 | – | 112% | 141% | KCNQ1 APC inh=–
CC(C)OC(=O)CSc1nc2c(c(C3CC=CCC3)c1C#N)CCC2 (stereo not drawn) | – | – | – | – | 10 | – | 96 | 0.38 | 132% | 106%
CC1Cc2nc(SCC(=O)N3CCN(c4ccccc4)CC3)n(C)c(=O)c2S1 (stereo not drawn) | · | – | – | – | – | – | · | · | · | ·
O=C(C[C@@H]1C/C=C\C[C@@H](Cc2ccc(F)cc2)C(=O)OC[C@@H](Cc2ccccc2)NC1=O)N[C@H](CO)Cc1ccccc1 | · | – | · | · | · | · | · | · | · | ·
CCC(=O)N1CCN(c2ccc(NC(=O)COc3ccccc3Cl)cc2)CC1 | · | – | – | – | – | – | · | · | · | ·
Cc1nc2sc3c(NCc4ccco4)ncnc3c2c2c1COC(C)(C)C2 | – | – | – | – | – | – | · | · | · | ·
COc1ccc2noc3c2c1C(=O)c1ccccc1-3 | · | – | – | – | 23 | – | + | 0.0045 | – | –
COc1ccc(C(C)=O)cc1CSc1nncn1C | – | – | – | – | 8 | – | 64 | – | 60% | 35%
CCc1ccc(OC)c(S(=O)(=O)Nc2ccc(Cc3ccncc3)cc2)c1 | · | – | – | – | – | – | · | · | · | ·
COc1ccc(NCc2nnc(SCC(=O)Nc3nc(-c4ccccc4)cs3)n2-c2ccccc2)cc1 | – | – | – | – | – | – | · | · | · | ·
Cc1nc2scc(C)n2c(=O)c1S(=O)(=O)NCC1CCN(Cc2ccc(F)cc2)CC1 | · | – | – | – | – | – | · | · | · | ·
CCn1nccc1C(=O)Nc1cc(Cl)cc(Cl)c1 | – | – | – | -6.7 | 6 | – | 31 | – | – | –
